Laboratory results from ChEMBL document CHEMBL1139358, “Potent and orally bioavailable CCR4 antagonists: Synthesis and structure-activity relationship study of 2-aminoquinazolines” (Bioorg Med Chem, 2009).
Each block holds one compound with its values, some of them ahead of it.

Key:
[1] = molecular target: T1, C-C chemokine receptor type 4 (Homo sapiens) (UniProt P51679); assay: Antagonist activity at human CCR4 receptor expressed in mouse B300-19 cells assessed as CCL22-induced [35S]GTPgammaS binding at 1 uM; assay type: functional, cell-based
T1 sequence (whole entry): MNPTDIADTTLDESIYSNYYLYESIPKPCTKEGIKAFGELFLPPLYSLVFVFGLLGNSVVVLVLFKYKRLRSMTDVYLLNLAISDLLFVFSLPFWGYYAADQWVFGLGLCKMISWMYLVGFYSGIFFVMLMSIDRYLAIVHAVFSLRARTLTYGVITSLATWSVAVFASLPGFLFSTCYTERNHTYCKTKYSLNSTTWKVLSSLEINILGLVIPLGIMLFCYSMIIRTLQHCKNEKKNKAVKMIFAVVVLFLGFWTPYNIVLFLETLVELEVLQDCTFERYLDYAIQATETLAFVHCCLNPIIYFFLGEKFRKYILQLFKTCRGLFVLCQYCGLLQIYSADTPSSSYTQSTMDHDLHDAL
In short: (§1)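 B300-19 pre-B cell membranes stably expressing human CCR4 (1 µg protein/well), incubated 1.5 h at 25 °C with 150 pM [35S]GTPγS, 2 µM GDP, 3 nM MDC (CCL22), WGA SPA beads, in HEPES-NaOH pH 7.05, NaCl, MgCl2, BSA buffer. Scintillation counting. Percent inhibition from no-compound and no-CCL22 control wells. Duplicate wells, four test concentrations.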

[2] = molecular target: T2, C-C chemokine receptor type 4 (Homo sapiens, UniProt P51679); assay: Antagonist activity at human CCR4 receptor expressed in mouse B300-19 cells assessed as CCL22-induced [35S]GTPgammaS binding; assay type: functional, cell-based; in short: as §1
T2 sequence (P51679 whole entry): T1 sequence (whole entry)

Mus musculus [3] = assay: Antiinflammatory activity against oxazolone-induced contact hypersensitivity in BALB/c mouse model of acute dermatitis assessed as inhibition of ear swelling at 30 mg/kg, sc qd; assay type: functional; details: route subcutaneous
In short: (§2)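 Female BALB/c mice, 7 weeks, n = 5, sensitized with 3% oxazolone in ethanol on the shaved abdomen. Challenged on day 6 with 1% oxazolone on the right ear. Ear thickness gauged 20 h after challenge. Twice-daily dosing was given 30 min before and 8 h after challenge. Single doses were given after challenge only (8 h or 12 h). Percent inhibition of swelling calculated against control and vehicle groups.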

Mus musculus [4] = assay: Antiinflammatory activity against oxazolone-induced contact hypersensitivity in BALB/c mouse model of acute dermatitis assessed as inhibition of ear swelling at 100 mg/kg, po bid; assay type: functional; in short: as §2
[5] = Antagonist activity at human CCR4 receptor expressed in mouse B300-19 cells assessed as CCL22-induced chemotaxis
[6] = Antagonist activity at mouse CCR4 receptor expressed in mouse B300-19 cells assessed as CCL22-induced chemotaxis
Mus musculus [7] = assay: Antiinflammatory activity against oxazolone-induced contact hypersensitivity in BALB/c mouse model of acute dermatitis assessed as inhibition of ear swelling at 10 mg/kg, po qd; assay type: functional; in short: as §2
Mus musculus [8] = assay: Antiinflammatory activity against oxazolone-induced contact hypersensitivity in BALB/c mouse model of acute dermatitis assessed as inhibition of ear swelling at 100 mg/kg, po qd; assay type: functional; in short: as §2
[9] = Tmax in BALB/c mouse at 30 mg/kg, po administered as single dose; assay type: ADME, organism-based; parameters: dose 30 mg/kg, route oral; details: in vivo
[10] = Cmax in BALB/c mouse at 30 mg/kg, po administered as single dose; assay type: ADME, organism-based; parameters: dose 30 mg/kg, route oral; details: in vivo
Mus musculus [11] = assay: AUC (0 to 24 hrs) in BALB/c mouse at 30 mg/kg, po administered as single dose; assay type: ADME, organism-based, Plasma; parameters: time < 24 hr, dose 30 mg/kg, route oral; details: in vivo
[12] = Tmax in BALB/c mouse at 100 mg/kg, po administered as single dose; assay type: ADME, organism-based; parameters: dose 100 mg/kg, route oral; details: in vivo
[13] = Cmax in BALB/c mouse at 100 mg/kg, po administered as single dose; assay type: ADME, organism-based; parameters: dose 100 mg/kg, route oral; details: in vivo
Mus musculus [14] = assay: AUC (0 to 24 hrs) in BALB/c mouse at 100 mg/kg, po administered as single dose; assay type: ADME, organism-based, Plasma; parameters: time < 24 hr, dose 100 mg/kg, route oral; details: in vivo
Mus musculus [15] = assay: Antiinflammatory activity against oxazolone-induced contact hypersensitivity in BALB/c mouse model of acute dermatitis assessed as inhibition of ear swelling at 30 mg/kg, po qd; assay type: functional; in short: as §2
Mus musculus [16] = assay: Antiinflammatory activity against oxazolone-induced contact hypersensitivity in BALB/c mouse model of acute dermatitis assessed as inhibition of ear swelling at 30 mg/kg, po bid; assay type: functional; in short: as §2
Mus musculus [17] = assay: Antiinflammatory activity against oxazolone-induced contact hypersensitivity in BALB/c mouse model of acute dermatitis assessed as inhibition of ear swelling at 30 mg/kg, sc bid; assay type: functional; details: route subcutaneous; in short: as §2
[18] = molecular target: T3, C-C chemokine receptor type 4 (Mus musculus) (UniProt P51680); assay: Antagonist activity at mouse CCR4 receptor expressed in mouse B300-19 cells assessed as CCL22-induced chemotaxis at 1 uM; assay type: functional, cell-based
T3 sequence (whole entry): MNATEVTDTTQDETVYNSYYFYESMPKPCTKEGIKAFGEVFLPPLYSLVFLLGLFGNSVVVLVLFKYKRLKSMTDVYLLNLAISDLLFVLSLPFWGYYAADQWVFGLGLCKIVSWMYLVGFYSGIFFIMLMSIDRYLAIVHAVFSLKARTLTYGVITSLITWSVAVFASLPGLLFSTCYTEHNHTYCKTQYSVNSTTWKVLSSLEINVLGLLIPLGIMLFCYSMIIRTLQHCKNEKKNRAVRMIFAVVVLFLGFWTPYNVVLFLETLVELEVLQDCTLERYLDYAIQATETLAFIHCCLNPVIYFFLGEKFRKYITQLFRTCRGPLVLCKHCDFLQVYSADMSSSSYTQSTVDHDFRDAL
In short: (§3)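 Stable CCR4 transfectants of B300-19 cells (human or mouse receptor) at 5 × 10^6 cells/mL in RPMI 1640 with 0.1% BSA, pretreated with test compound. Cells placed above 5-µm polycarbonate filters, with 3 nM human (human CCR4 cells) or 1 nM mouse (mouse CCR4 cells) CCL22 below. Migration for 3 h at 37 °C, 5% CO2. Migrated cells quantified by ATP bioluminescence. Triplicates, four concentrations.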

[19] = molecular target: T1, C-C chemokine receptor type 4 (Homo sapiens); assay: Antagonist activity at human CCR4 receptor expressed in mouse B300-19 cells assessed as CCL22-induced chemotaxis at 1 uM; assay type: functional, cell-based; in short: as §3

inhibition [1]: 4%
Structure (SMILES): COc1cc2nc(N3CCC(N4CCCC(CO)C4)CC3)nc(NC3CCOCC3)c2cc1OC (stereo not given)

IC50 [2]: 48 nM
Structure (SMILES): COc1cc2nc(N3CCC(N4CCCC(O)C4)CC3)nc(Nc3ccc(Cl)cc3)c2cc1OC (stereo not given)

inhibition [1]: 11%
Structure (SMILES): COc1cc2nc(N3CCC(N4CCCC(CO)C4)CC3)nc(NC(=O)c3ccc(Cl)cc3)c2cc1OC (stereo not given)

IC50 [5]: 200 nM
IC50 [6]: 130 nM
Structure (SMILES): COc1cc2nc(N3CCC(N4CCCC4)CC3)nc(NC3CCCCCC3)c2cc1OC
inhibition in vivo at 30 mg/kg (Mus musculus [3]): 39%
inhibition in vivo at 100 mg/kg (Mus musculus [4]): 8%

inhibition [1]: 23%
Structure (SMILES): COc1cc2nc(N3CCC(N4CCCC(CO)C4)CC3)nc(N(C)CCc3ccc(Cl)cc3)c2cc1OC (stereo not given)

inhibition [1]: 42%
Structure (SMILES): COc1cc2nc(N3CCC(N4CCCC(CO)C4)CC3)nc(C(=O)c3ccc(Cl)cc3)c2cc1OC (stereo not given)

inhibition [1]: 0%
Structure (SMILES): COc1cc2nc(N3CCC(N4CCCC(CO)C4)CC3)nc(NC3CCS(=O)(=O)CC3)c2cc1OC (stereo not given)

inhibition [1]: 5%
Structure (SMILES): COc1cc2nc(N3CCC(N4CCCC(CO)C4)CC3)nc(NS(=O)(=O)c3ccc(Cl)cc3)c2cc1OC (stereo not given)

IC50 [2]: 19 nM
Tmax [9]: 2 h
Cmax [10]: 139 ng/mL
AUC (Mus musculus [11]): 1010 ng·h/mL
Tmax [12]: 2 h
Cmax [13]: 262 ng/mL
AUC (Mus musculus [14]): 1750 ng·h/mL
Structure (SMILES): COc1cc2nc(N3CCC(N4CCCC(CO)C4)CC3)nc(Nc3ccc(Cl)cc3)c2cc1OC (stereo not given)
inhibition in vivo at 30 mg/kg (Mus musculus [3]): 44%
inhibition in vivo at 10 mg/kg (Mus musculus [7]): 13%
inhibition in vivo at 100 mg/kg (Mus musculus [8]): 39%
inhibition in vivo at 30 mg/kg (Mus musculus [15]): 17%

IC50 [5]: 110 nM
IC50 [6]: 130 nM
Structure (SMILES): COc1cc2nc(N3CCC(N4CCCC4)CC3)nc(Nc3ccc(Cl)cc3)c2cc1OC
inhibition in vivo at 30 mg/kg (Mus musculus [16]): 2%
inhibition in vivo at 30 mg/kg (Mus musculus [17]): 43%

IC50 [2]: 100 nM
Structure (SMILES): COc1cc2nc(N3CCC(N4CCCC(OC)C4)CC3)nc(Nc3ccc(Cl)cc3)c2cc1OC (stereo not given)

IC50 [2]: 100 nM
inhibition [18]: 50%
Structure (SMILES): COc1cc2nc(N3CCC(N4CCOC(CO)C4)CC3)nc(Nc3ccc(Cl)cc3)c2cc1OC (stereo not given)

IC50 [2]: 61 nM
inhibition [19]: 43%
Structure (SMILES): COc1cc2nc(N3CCC(N4CCCC(CO)C4)CC3)nc(NCCc3ccc(Cl)cc3)c2cc1OC (stereo not given)

IC50 [2]: 52 nM
Structure (SMILES): COCC1CCCN(C2CCN(c3nc(Nc4ccc(Cl)cc4)c4cc(OC)c(OC)cc4n3)CC2)C1 (stereo not given)

IC50 [2]: 87 nM
Structure (SMILES): COc1cc2nc(N3CCC(N4CCCC(CO)C4)CC3)nc(NCc3ccc(Cl)cc3)c2cc1OC (stereo not given)

inhibition [1]: 7%
Structure (SMILES): COc1cc2nc(N3CCC(N4CCCC(CO)C4)CC3)nc(C(O)c3ccc(Cl)cc3)c2cc1OC (stereo not given)

Structure (SMILES): COc1cc2nc(N3CCC(N4CCCCC4)CC3)nc(NC3CCCCCC3)c2cc1OC
inhibition in vivo at 30 mg/kg (Mus musculus [16]): 2%

IC50 [2]: 30 nM
Structure (SMILES): COc1cc2nc(N3CCC(N4CCCC(CO)C4)CC3)nc(NC3CCCCCC3)c2cc1OC (stereo not given)
inhibition in vivo at 30 mg/kg (Mus musculus [16]): 11%

IC50 [2]: > 1000 nM
Structure (SMILES): COc1cc2nc(N3CCC(N4CCCC(CO)C4)CC3)nc(-c3ccc(Cl)cc3)c2cc1OC (stereo not given)

IC50 [2]: 180 nM
Structure (SMILES): COc1cc2nc(N3CCC(N4CCCC(CO)C4)CC3)nc(NCCCc3ccc(Cl)cc3)c2cc1OC (stereo not given)

inhibition [1]: 40%
Structure (SMILES): COc1cc2nc(N3CCC(N4CCCC(CO)C4)CC3)nc(N3CCc4cc(Cl)ccc43)c2cc1OC (stereo not given)
